Consider six compounds from ChEMBL document CHEMBL1152843, “Synthesis of new series of 5,6-dihydro-4H-1,2-oxazines via hetero Diels-Alder reaction and evaluation of antimicrobial activity” (2009).

In brackets after ≈: the same amount, converted by molar mass.

Assay type in all cases: functional
Assay [1] relates to Fusarium verticillioides. Description: Antifungal activity against Fusarium moniliforme after 48 hrs by cup diffusion method.
The subject of assay [2] is Staphylococcus aureus. Briefly: Antibacterial activity against Staphylococcus aureus MTCC 737 at 20 ug after 24 hrs by cup diffusion method. Particulars: MTCC 737, 24 h, read-out: IZ. In short, it runs like this:
(§1)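 Agar cup diffusion. Plates of sterile medium in 9 cm dishes were seeded with 1 × 10⁵ cfu of bacteria, with the suspension adjusted to at least 1 × 10⁵ cfu/ml in nutrient broth. Compound in DMF was placed in 5 mm cups and pre-diffused for 1 h. Plates were incubated at 37 °C for 24 h and the inhibition zone measured in mm. DMF served as negative control.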

Assay [3] concerns Fusarium oxysporum. Description: Antifungal activity against Fusarium oxysporum after 48 hrs by cup diffusion method.
Assay [4] concerns Escherichia coli. Briefly: Antibacterial activity against Escherichia coli MTCC 443 after 24 hrs by cup diffusion method. The settings on record: MTCC 443, 24 h.
Assay [5] deals with Pseudomonas aeruginosa. Briefly: Antibacterial activity against Pseudomonas aeruginosa MTCC 1688 at 20 ug after 24 hrs by cup diffusion method. The settings on record: MTCC 1688, 24 h, read-out: IZ. In short, it runs like this: as §1
Assay [6] has as its system Pseudomonas aeruginosa. Description: Antibacterial activity against Pseudomonas aeruginosa MTCC 1688 after 24 hrs by cup diffusion method. The settings on record: MTCC 1688, 24 h.
Assay [7] has as its system Aspergillus flavus. Briefly: Antifungal activity against Aspergillus flavus after 48 hrs by cup diffusion method.
Assay [8] relates to Fusarium oxysporum. Description: Antifungal activity against Fusarium oxysporum at 20 ug after 48 hrs by cup diffusion method. The settings on record: for zone of inhibition at 20 µg/disc: read-out: IZ. In short, it runs like this: (§2)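 Cup diffusion on 9 cm plates seeded with 1 × 10⁶ cfu of fungi, with spores adjusted to at least 1 × 10⁶ cfu/ml in potato dextrose broth. Compound in DMF was placed in 5 mm agar cups and left 1 h to diffuse. Plates were incubated at 28 °C for 48 h and the inhibition zone read in mm. DMF was the negative control.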

In assay [9] the test system is Fusarium verticillioides. Description: Antifungal activity against Fusarium moniliforme at 20 ug after 48 hrs by cup diffusion method. Particulars: for zone of inhibition at 20 µg/disc: read-out: IZ. Put shortly: as §2
For assay [10], the system named is Escherichia coli. Briefly: Antibacterial activity against Escherichia coli MTCC 443 at 20 ug after 24 hrs by cup diffusion method. Particulars: MTCC 443, 24 h, read-out: IZ. Put shortly:
as §1

In assay [11] the test system is Aspergillus niger. Briefly: Antifungal activity against Aspergillus niger after 48 hrs by cup diffusion method.
Assay [12] has as its system Klebsiella pneumoniae. Description: Antibacterial activity against Klebsiella pneumoniae […] at 20 ug after 24 hrs by cup diffusion method. The settings on record: read-out: IZ. In short, it runs like this: as §1
For assay [13], the system named is Aspergillus niger. Briefly: Antifungal activity against Aspergillus niger at 20 ug after 48 hrs by cup diffusion method. The settings on record: read-out: IZ. Put shortly: as §2
For assay [14], the system named is Aspergillus flavus. Description: Antifungal activity against Aspergillus flavus at 20 ug after 48 hrs by cup diffusion method. Particulars: for zone of inhibition at 20 µg/disc: read-out: IZ. Put shortly:
as §2

The subject of assay [15] is Staphylococcus aureus. Briefly: Antibacterial activity against Staphylococcus aureus MTCC 737 after 24 hrs by cup diffusion method. Particulars: MTCC 737, 24 h.
Assay [16] concerns Klebsiella pneumoniae. Description: Antibacterial activity against Klebsiella pneumoniae […] after 24 hrs by cup diffusion method.

Consider `COc1ccc(C2=NOC(Cc3ccc4c(c3)OCO4)CC2)cc1` (configuration not stated), for which the MIC against Fusarium verticillioides [1] worked out at 35 µg/mL (≈ 108 µM); with Fusarium oxysporum [3], 35 µg/mL (≈ 108 µM); in the assay with Escherichia coli [4], 25 µg/mL (≈ 76.8 µM); with Pseudomonas aeruginosa [6], 20 µg/mL (≈ 61.5 µM); with Aspergillus flavus [7] it was 40 µg/mL (≈ 123 µM); against Aspergillus niger [11], 35 µg/mL (≈ 108 µM). The MIC in the assay with Staphylococcus aureus [15] and with Klebsiella pneumoniae [16] was 15 µg/mL (≈ 46.1 µM) each time. In addition, the zone of inhibition at 20 µg/disc with Staphylococcus aureus [2] amounted to 21.7 mm; in the assay on Pseudomonas aeruginosa [5], 31.8 mm; with Fusarium oxysporum [8], 16.8 mm; in the assay on Fusarium verticillioides [9] it was 12.8 mm; in the assay with Escherichia coli [10], 21.8 mm; in the assay with Klebsiella pneumoniae [12], 19.7 mm. In addition, the zone of inhibition at 20 µg/disc in the assay on Aspergillus niger [13] stood at 10.7 mm; with Aspergillus flavus [14], 9.66 mm.
As for `OCC1CCC(c2ccc3c(c2)CCC3)=NO1` (configuration not stated), the minimum inhibitory concentration (MIC) against Fusarium verticillioides [1] came out at 35 µg/mL (≈ 151 µM); against Fusarium oxysporum [3], 25 µg/mL (≈ 108 µM); against Escherichia coli [4], 35 µg/mL (≈ 151 µM); against Pseudomonas aeruginosa [6], 20 µg/mL (≈ 86.5 µM); with Aspergillus flavus [7], 30 µg/mL (≈ 130 µM); against Aspergillus niger [11], 30 µg/mL (≈ 130 µM). For the same compound, the minimum inhibitory concentration (MIC) in the assay on Staphylococcus aureus [15] stood at 20 µg/mL (≈ 86.5 µM); against Klebsiella pneumoniae [16], 25 µg/mL (≈ 108 µM). Besides, the zone of inhibition at 20 µg/disc with Staphylococcus aureus [2] came to 10.7 mm; in the assay on Pseudomonas aeruginosa [5], 13.7 mm; in the assay with Fusarium oxysporum [8], 18.8 mm; in the assay on Fusarium verticillioides [9], 13.7 mm; with Escherichia coli [10], 10.5 mm; with Klebsiella pneumoniae [12], 17.7 mm. Further, the figures for the zone of inhibition at 20 µg/disc with Aspergillus niger [13] and in the assay with Aspergillus flavus [14] were 7.66 mm and 9.83 mm, respectively.
For the compound `c1cc2c(cc1CC1CCC(c3ccc4c(c3)CCC4)=NO1)OCO2` (configuration not stated), the MIC is 20 µg/mL (≈ 59.6 µM) in the assay on Fusarium verticillioides [1]; 15 µg/mL (≈ 44.7 µM) against Fusarium oxysporum [3]; 25 µg/mL (≈ 74.5 µM) with Escherichia coli [4]; 15 µg/mL (≈ 44.7 µM) in the assay on Pseudomonas aeruginosa [6]; 15 µg/mL (≈ 44.7 µM) in the assay with Aspergillus flavus [7]; 20 µg/mL (≈ 59.6 µM) against Aspergillus niger [11]. Also, the values for the MIC in the assay with Staphylococcus aureus [15] and with Klebsiella pneumoniae [16] were 10 µg/mL (≈ 29.8 µM) and 15 µg/mL (≈ 44.7 µM), respectively. Besides, the zone of inhibition at 20 µg/disc in the assay with Staphylococcus aureus [2] was determined as 15.7 mm; with Pseudomonas aeruginosa [5] it was 21.5 mm; in the assay with Fusarium oxysporum [8], 26.7 mm; in the assay with Fusarium verticillioides [9] it was 21.5 mm; in the assay on Escherichia coli [10], 11.5 mm; in the assay with Klebsiella pneumoniae [12] it was 16.5 mm. Also, the zone of inhibition at 20 µg/disc was determined as 18.7 mm with Aspergillus niger [13] and 20.7 mm in the assay with Aspergillus flavus [14].
Turning to `COc1ccc(C2=NOC(C#N)CC2)cc1` (configuration not stated), the minimum inhibitory concentration (MIC) was determined as 35 µg/mL (≈ 162 µM) against Fusarium verticillioides [1]; 30 µg/mL (≈ 139 µM) with Fusarium oxysporum [3]; 25 µg/mL (≈ 116 µM) against Escherichia coli [4]; 15 µg/mL (≈ 69.4 µM) in the assay with Pseudomonas aeruginosa [6]; 35 µg/mL (≈ 162 µM) in the assay with Aspergillus flavus [7]; 40 µg/mL (≈ 185 µM) with Aspergillus niger [11]. The MIC against Staphylococcus aureus [15] came out at 10 µg/mL (≈ 46.2 µM); with Klebsiella pneumoniae [16] it was 15 µg/mL (≈ 69.4 µM). Also, the zone of inhibition at 20 µg/disc with Staphylococcus aureus [2] came out at 9.5 mm; in the assay on Pseudomonas aeruginosa [5], 12.2 mm; with Fusarium oxysporum [8], 18.5 mm; in the assay on Fusarium verticillioides [9] it was 13.4 mm; with Escherichia coli [10], 10.2 mm; in the assay with Klebsiella pneumoniae [12] it was 6.66 mm. Moreover, the zone of inhibition at 20 µg/disc in the assay with Aspergillus niger [13] was found to be 9.5 mm; in the assay with Aspergillus flavus [14], 8.5 mm.
Turning to `Cc1ccc(C2=NOC(Cc3ccc4c(c3)OCO4)CC2)cc1C` (configuration not stated), the MIC was found to be 20 µg/mL (≈ 61.8 µM) against Fusarium verticillioides [1]; 10 µg/mL (≈ 30.9 µM) with Fusarium oxysporum [3]; 30 µg/mL (≈ 92.8 µM) against Escherichia coli [4]; 20 µg/mL (≈ 61.8 µM) with Pseudomonas aeruginosa [6]; 10 µg/mL (≈ 30.9 µM) in the assay on Aspergillus flavus [7]; 15 µg/mL (≈ 46.4 µM) in the assay with Aspergillus niger [11]. For the same compound, the minimum inhibitory concentration (MIC) with Staphylococcus aureus [15] came to 15 µg/mL (≈ 46.4 µM); in the assay with Klebsiella pneumoniae [16] it was 20 µg/mL (≈ 61.8 µM). Also, the zone of inhibition at 20 µg/disc was found to be 21.3 mm in the assay with Staphylococcus aureus [2]; 11 mm in the assay with Pseudomonas aeruginosa [5]; 25.3 mm in the assay with Fusarium oxysporum [8]; 22.8 mm with Fusarium verticillioides [9]; 11.5 mm with Escherichia coli [10]; 15.5 mm in the assay with Klebsiella pneumoniae [12]. The zone of inhibition at 20 µg/disc in the assay on Aspergillus niger [13] is 15.7 mm; in the assay on Aspergillus flavus [14], 18.8 mm.
On to NYSTATIN, for which the MIC came out at 15 µg/mL against Fusarium verticillioides [1], 20 µg/mL in the assay with Fusarium oxysporum [3], 15 µg/mL with Aspergillus flavus [7] and 10 µg/mL in the assay with Aspergillus niger [11]. Also, the values for the inhibition zone (IZ) in the assay with Fusarium oxysporum [8], in the assay with Fusarium verticillioides [9] and in the assay on Aspergillus flavus [14] were 16.6 mm, 15.6 mm and 13.2 mm, respectively.

For orientation: MIC means the lowest concentration found to suppress growth. Read a high MIC as weaker potency.
